# Measured values taken from ChEMBL document CHEMBL1142583, “Cytotoxic flavonol glycosides from Triplaris cumingiana” (2005).
# How the values were obtained:
# Type in all cases: functional
# SF-268 = experiment: Cytotoxicity against human SF-268 cells
# Method in brief: (§1)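 Human cancer cell panel: MCF-7 (breast), H-460 (lung) and SF-268 (central nervous system), run by the Monks et al. protocol; adriamycin served as the reference compound.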
# MCF7 = experiment: Cytotoxicity against human MCF7 cell; method in brief: as §1
# NCI-H460 = experiment: Cytotoxicity against human H460 cells; method in brief: as §1
SMILES,GI50 (SF-268),GI50 (MCF7),GI50 (NCI-H460)
O=C(OC[C@@H]1O[C@@H](Oc2c(-c3ccc(O)c(O)c3)oc3cc(O)cc(O)c3c2=O)[C@H](O)[C@H]1O)c1cc(O)c(O)c(O)c1,2.3 µg/mL,1.4 µg/mL,1.2 µg/mL
O=c1c(O)c(-c2ccc(O[C@@H]3O[C@@H](CO)[C@H](O)[C@H]3O)c(O)c2)oc2cc(O)cc(O)c12,> 10 µg/mL,9.1 µg/mL,7.3 µg/mL
O=C(OC[C@H]1O[C@@H](Oc2c(-c3ccc(O)c(O)c3)oc3cc(O)cc(O)c3c2=O)[C@H](O)[C@@H](O)[C@@H]1O)c1cc(O)c(O)c(O)c1,> 10 µg/mL,> 10 µg/mL,> 10 µg/mL
O=C(OC[C@@H]1O[C@@H](Oc2c(-c3ccc(O)cc3)oc3cc(O)cc(O)c3c2=O)[C@H](O)[C@H]1O)c1cc(O)c(O)c(O)c1,> 10 µg/mL,9 µg/mL,> 10 µg/mL
O=C(OC[C@H]1O[C@@H](Oc2c(-c3ccc(O)c(O)c3)oc3cc(O)cc(O)c3c2=O)[C@H](O)[C@@H](O)[C@@H]1OC(=O)c1cc(O)c(O)c(O)c1)c1cc(O)c(O)c(O)c1,> 10 µg/mL,> 10 µg/mL,3 µg/mL
